The results in this text go back to ChEMBL document CHEMBL5150070, “Tricyclic SpiroLactams Kill Mycobacteria In Vitro and In Vivo by Inhibiting Type II NADH Dehydrogenases” (J Med Chem, 2022).

The term logD denotes the decadic logarithm of the distribution of all forms, ionised or not, between an organic phase and buffer at a given pH. A lower logD goes with lower lipophilicity. For orientation: MIC means the smallest concentration in the dilution series that meets the test's criterion for growth inhibition.

SMILES strings stand for the structures. Converted amounts (≈) assume the structure as drawn.

In series [1] the test system is Mycobacterium tuberculosis. As to the kind of experiment: Antimycobacterial activity against Mycobacterium tuberculosis H37Rv assessed as reduction in bacterial cell growth by measuring resazurin reduction incubated for 6 days by fluorescence microplate based assay. The class given is functional. Particulars: time 6 day. (The colour change of resazurin is a common sign of viable cells or microbes.)

A short description of series [2]: Octanol/PBS partition coefficient, logD of compound at pH 7.4 measured after 2 hrs by shake flask method. Particulars: octanol/water, pH 7.4, 2 h. The class given is physicochemical. In a few lines: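 A 10 mM DMSO stock was diluted 50-fold into 1:1 octanol:PBS pH 7.4 and shaken gently for 2 h at room temperature. Each phase was diluted 50-fold in MeOH and quantified by LC-MS/MS. LogD = log of the octanol/PBS concentration ratio from mass signals. Run in triplicate.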

The subject of series [3] is Mycolicibacterium smegmatis. As to the kind of experiment: Antibiotic activity against Mycobacterium smegmatis mc2155 assessed as reduction in bacterial cell growth by measuring resazurin reduction incubated for 6 days by fluorescence microplate based assay. The conditions noted are these: mc2155, 144 h, time 6 day. The class given is functional.
Series [4] concerns Mycobacteroides abscessus. In words: Antibiotic activity against Mycobacterium abscessus CIP104536, Smooth variant assessed as reduction in bacterial cell growth by measuring resazurin reduction incubated for 6 days by fluorescence microplate based assay. It counts as functional. Particulars: 144 h, time 6 day.
The next series deals with Escherichia coli. In words: Antibiotic activity against Escherichia coli deltatolC BW25113 deltatolC assessed as reduction in bacterial cell growth by measuring resazurin reduction incubated for 6 days by fluorescence microplate based assay. It counts as functional. The conditions noted are these: 144 h, time 6 day. Summed up: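 E. coli BW25113, E. coli ΔtolC and S. aureus SH1000 were cultured and tested in cation-adjusted Mueller Hinton II broth. Viability was read by adding resazurin and measuring resorufin fluorescence at Ex 530 nm / Em 590 nm.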

The test system of another series is Klebsiella pneumoniae. In words: Antibiotic activity against Klebsiella pneumoniae LMG 2095 assessed as reduction in bacterial cell growth by measuring resazurin reduction incubated for 6 days by fluorescence microplate based assay. It counts as functional. Particulars: LMG 2095, 144 h, time 6 day.
The test system of series [5] is Mycobacterium tuberculosis. As to the kind of experiment: Bactericidal activity against Non-replicating Mycobacterium tuberculosis ss18b-lux assessed as bacterial killing by measuring CFU after 1 week. It counts as functional, organism-based. Particulars: time 1.0 weeks, DDE = dose-dependent effect. In a few lines:
(§1)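 Streptomycin-dependent 18b-lux starved of streptomycin for 14 days (OD600 reset to 0.2 on days 7 and 13) to become non-replicating. Diluted to OD600 0.15 on dispensed compound and held at 37°C. On day 7, active wells plated on 7H11-OADC with 50 µg/mL streptomycin and incubated up to 8 weeks for cfu.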

Series [6] concerns Mycobacterium tuberculosis. In words: Bactericidal activity against Non-replicating Mycobacterium tuberculosis ss18b-lux assessed as decrease in colony forming unit measured at 4.8 uM after 1 weeks. It counts as functional. In a few lines:
as §1

Series [7] in a line: Metabolic stability in mouse liver microsomes. The class given is ADME, Microsome. (In general: Liver microsomes are vesicles of endoplasmic reticulum, rich in cytochrome P450 enzymes.)
The nature of series [8]: Toxicity in noninfected zebrafish larvae assessed as toxic effect. On the set-up: species or system Danio rerio. Particulars: in vivo.

Turning to `CC(C)[C@H]1CO[C@]23CCN(Cc4ccc(C(F)(F)F)cc4)C[C@H]2CCC(=O)N13`, in [1], the MIC98 worked out at 0.1 µM (≈ 0.0396 µg/mL). The compound also registered a logD in [2] of 3.4. Further, the MIC is 1.3 µM (≈ 0.515 µg/mL) in series [3], 5 µM (≈ 1.98 µg/mL) in series [4], 100 µM (≈ 39.6 µg/mL) with Escherichia coli and more than 100 µM with Klebsiella pneumoniae. Also, the Activity entry was “Dde” in [5], 1 log10CFU in [6] and “Non-Toxic” in series [8]. For the same compound, the Drug metabolism result in [7] is “Metabolite_Detected”.
